Experimental findings from ChEMBL document CHEMBL3425440, “ent-Kaurane Diterpenoids from Chinese Liverworts and Their Antitumor Activities through Michael Addition As Detected in Situ by a Fluorescence Probe” (J Med Chem, 2015) are described below.

For one experiment, the system named is K562. As to the kind of experiment: Cytotoxicity against human K562 cells assessed as cell viability after 24 hrs by MTT assay. The experiment is classed as functional, cell-based. Particulars: K562, 24 h. In a few lines:
(§1)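 Cells grown to about 50−70% confluence at 37 °C, 5% CO2, then exposed to compounds 24 h (DMSO vehicle control, cisplatin positive control). MTT (5 mg/mL stock) added for 4 h, formazan dissolved in DMSO, absorbance read at 570 nm. IC50 derived from percent viability; at least three independent experiments, mean ± SD.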
The term IC50 denotes the concentration that gives 50% inhibition. `C[C@H]1C(=O)[C@@]23CC[C@@H]4[C@](C)(CO)CCC[C@@]4(C)C2=CC[C@]1(O)C3`: the IC50 is over 50 µM.
With `C[C@@H]1C(=O)[C@@]23CC[C@@H]4[C@@](C)(CO)CCC[C@@]4(C)C2=CC[C@]1(O)C3`, the IC50 is over 50 µM.
Regarding `C[C@H]1C(=O)[C@@]23CC[C@@H]4C(C)(C)CCC[C@@]4(C)[C@@H]2[C@@H](O)C[C@@H]1C3`, the IC50 was over 50 µM.

For another experiment, the system named is MDA-MB-231. As to the kind of experiment: Cytotoxicity against human MDA-MB-231 cells assessed as cell viability after 24 hrs by MTT assay. Particulars: MDA-MB-231, 24 h. The experiment is classed as functional, cell-based. In a few lines: as §1
For orientation: Formazan colour is commonly taken as a measure of viable cells.
Take `C[C@H]1C(=O)[C@@]23CC[C@@H]4[C@](C)(CO)CCC[C@@]4(C)C2=CC[C@]1(O)C3`: the IC50 was over 50 µM.
On the same count and under the same terms, the same measure for `C[C@@H]1C(=O)[C@@]23CC[C@@H]4[C@@](C)(CO)CCC[C@@]4(C)C2=CC[C@]1(O)C3`: over 50 µM; for `C[C@H]1C(=O)[C@@]23CC[C@@H]4C(C)(C)CCC[C@@]4(C)[C@@H]2[C@@H](O)C[C@@H]1C3`: over 50 µM.

System in the next experiment: not listed separately
As to the kind of experiment: Cytotoxicity against human RWPE1 cells assessed as cell viability after 24 hrs by MTT assay. Particulars: RWPE-1, 24 h. The experiment is classed as cell-based. In outline: as §1
In the case of `C[C@H]1C(=O)[C@@]23CC[C@@H]4[C@](C)(CO)CCC[C@@]4(C)C2=CC[C@]1(O)C3`, the IC50 was over 50 µM.
Take `C[C@@H]1C(=O)[C@@]23CC[C@@H]4[C@@](C)(CO)CCC[C@@]4(C)C2=CC[C@]1(O)C3`: the IC50 was over 50 µM.
As to `C[C@H]1C(=O)[C@@]23CC[C@@H]4C(C)(C)CCC[C@@]4(C)[C@@H]2[C@@H](O)C[C@@H]1C3`, the IC50 is over 50 µM.

System in the next experiment: not listed separately
Kind of experiment: Cytotoxicity against human A172 cells assessed as cell viability after 24 hrs by MTT assay. The experiment is classed as functional, cell-based. Particulars: A 172, 24 h. In outline:
as §1
In the case of `C[C@H]1C(=O)[C@@]23CC[C@@H]4[C@](C)(CO)CCC[C@@]4(C)C2=CC[C@]1(O)C3`, the IC50 is over 50 µM.
With `C[C@@H]1C(=O)[C@@]23CC[C@@H]4[C@@](C)(CO)CCC[C@@]4(C)C2=CC[C@]1(O)C3`, the IC50 is over 50 µM.
The same measure, in the same setting: the same measure for `C[C@H]1C(=O)[C@@]23CC[C@@H]4C(C)(C)CCC[C@@]4(C)[C@@H]2[C@@H](O)C[C@@H]1C3`: over 50 µM.

System in another experiment: not listed separately
Kind of experiment: Cytotoxicity against human SKOV3 cells assessed as cell viability after 24 hrs by MTT assay. The experiment is classed as functional, cell-based. Particulars: SK-OV-3, 24 h. In outline:
as §1
On to `C[C@H]1C(=O)[C@@]23CC[C@@H]4[C@](C)(CO)CCC[C@@]4(C)C2=CC[C@]1(O)C3`, for which the IC50 is over 50 µM.
On to `C[C@@H]1C(=O)[C@@]23CC[C@@H]4[C@@](C)(CO)CCC[C@@]4(C)C2=CC[C@]1(O)C3`, for which the IC50 was over 50 µM.
In the case of `C[C@H]1C(=O)[C@@]23CC[C@@H]4C(C)(C)CCC[C@@]4(C)[C@@H]2[C@@H](O)C[C@@H]1C3`, the IC50 is over 50 µM.

System in the next experiment: not listed separately
Kind of experiment: Cytotoxicity against human PC3 cells assessed as cell viability after 24 hrs by MTT assay. The experiment is classed as functional, cell-based. The note with it: PC-3, 24 h. In a few lines: as §1
`C[C@H]1C(=O)[C@@]23CC[C@@H]4[C@](C)(CO)CCC[C@@]4(C)C2=CC[C@]1(O)C3`: the IC50 was over 50 µM.
The same measure, in the same setting: the value for `C[C@@H]1C(=O)[C@@]23CC[C@@H]4[C@@](C)(CO)CCC[C@@]4(C)C2=CC[C@]1(O)C3` was over 50 µM; that for `C[C@H]1C(=O)[C@@]23CC[C@@H]4C(C)(C)CCC[C@@]4(C)[C@@H]2[C@@H](O)C[C@@H]1C3` was over 50 µM.

The subject of another experiment is LNCaP. As to the kind of experiment: Cytotoxicity against human LNCAP cells assessed as cell viability after 24 hrs by MTT assay. The experiment is classed as functional, cell-based.
Settings: not given
In a few lines:
as §1
As for `C[C@H]1C(=O)[C@@]23CC[C@@H]4[C@](C)(CO)CCC[C@@]4(C)C2=CC[C@]1(O)C3`, the IC50 was over 50 µM.
The same measure, in the same setting: the same measure for `C[C@@H]1C(=O)[C@@]23CC[C@@H]4[C@@](C)(CO)CCC[C@@]4(C)C2=CC[C@]1(O)C3`: over 50 µM.
Take `C[C@H]1C(=O)[C@@]23CC[C@@H]4C(C)(C)CCC[C@@]4(C)[C@@H]2[C@@H](O)C[C@@H]1C3`: the concentration for half-maximal inhibition (IC50) is over 50 µM.

The test system of another experiment is LoVo. As to the kind of experiment: Cytotoxicity against human LoVo cells assessed as cell viability after 24 hrs by MTT assay. The experiment is classed as functional, cell-based.
Settings: not given
In outline:
as §1
With `C[C@H]1C(=O)[C@@]23CC[C@@H]4[C@](C)(CO)CCC[C@@]4(C)C2=CC[C@]1(O)C3`, the 50% inhibitory concentration (IC50) was over 50 µM.
Still for that read-out and setting: the same measure for `C[C@@H]1C(=O)[C@@]23CC[C@@H]4[C@@](C)(CO)CCC[C@@]4(C)C2=CC[C@]1(O)C3`: over 50 µM.
Regarding `C[C@H]1C(=O)[C@@]23CC[C@@H]4C(C)(C)CCC[C@@]4(C)[C@@H]2[C@@H](O)C[C@@H]1C3`, the concentration for half-maximal inhibition (IC50) is over 50 µM.

System in a further experiment: not listed separately
Kind of experiment: Cytotoxicity against human T24 cells assessed as cell viability after 24 hrs by MTT assay. The experiment is classed as functional, cell-based. The note with it: T-24, 24 h. In outline:
as §1
For `C[C@H]1C(=O)[C@@]23CC[C@@H]4[C@](C)(CO)CCC[C@@]4(C)C2=CC[C@]1(O)C3`, the 50% inhibitory concentration (IC50) was over 50 µM.
Take `C[C@@H]1C(=O)[C@@]23CC[C@@H]4[C@@](C)(CO)CCC[C@@]4(C)C2=CC[C@]1(O)C3`: the IC50 was over 50 µM.
As for `C[C@H]1C(=O)[C@@]23CC[C@@H]4C(C)(C)CCC[C@@]4(C)[C@@H]2[C@@H](O)C[C@@H]1C3`, the half-maximal inhibitory concentration (IC50) was over 50 µM.

For the next experiment, the system named is DU-145. Kind of experiment: Cytotoxicity against human DU145 cells assessed as cell viability after 24 hrs by MTT assay. The experiment is classed as functional, cell-based. Particulars: DU-145, 24 h. In a few lines:
as §1
On to `C[C@H]1C(=O)[C@@]23CC[C@@H]4[C@](C)(CO)CCC[C@@]4(C)C2=CC[C@]1(O)C3`, for which the IC50 is over 50 µM.
Turning to `C[C@@H]1C(=O)[C@@]23CC[C@@H]4[C@@](C)(CO)CCC[C@@]4(C)C2=CC[C@]1(O)C3`, the IC50 is over 50 µM.
On to `C[C@H]1C(=O)[C@@]23CC[C@@H]4C(C)(C)CCC[C@@]4(C)[C@@H]2[C@@H](O)C[C@@H]1C3`, for which the IC50 was over 50 µM.

System in another experiment: not listed separately
Kind of experiment: Cytotoxicity against human SH-SY5Y cells assessed as cell viability after 24 hrs by MTT assay. The experiment is classed as functional, cell-based.
Settings: not given
In outline: as §1
`C[C@H]1C(=O)[C@@]23CC[C@@H]4[C@](C)(CO)CCC[C@@]4(C)C2=CC[C@]1(O)C3`: the IC50 was over 50 µM.
For `C[C@@H]1C(=O)[C@@]23CC[C@@H]4[C@@](C)(CO)CCC[C@@]4(C)C2=CC[C@]1(O)C3`, the IC50 is over 50 µM.
Consider `C[C@H]1C(=O)[C@@]23CC[C@@H]4C(C)(C)CCC[C@@]4(C)[C@@H]2[C@@H](O)C[C@@H]1C3`, for which the IC50 is over 50 µM.

Another experiment deals with NCI-H1299. Kind of experiment: Cytotoxicity against human NCI-H1299 cells assessed as cell viability after 24 hrs by MTT assay. The experiment is classed as functional, cell-based. The note with it: NCI-H1299, 24 h. In a few lines:
as §1
Consider `C[C@H]1C(=O)[C@@]23CC[C@@H]4[C@](C)(CO)CCC[C@@]4(C)C2=CC[C@]1(O)C3`, for which the IC50 was over 50 µM.
For `C[C@@H]1C(=O)[C@@]23CC[C@@H]4[C@@](C)(CO)CCC[C@@]4(C)C2=CC[C@]1(O)C3`, the IC50 was over 50 µM.
Consider `C[C@H]1C(=O)[C@@]23CC[C@@H]4C(C)(C)CCC[C@@]4(C)[C@@H]2[C@@H](O)C[C@@H]1C3`, for which the IC50 was over 50 µM.

System in the next experiment: not listed separately
Kind of experiment: Cytotoxicity against human Saos2 cells assessed as cell viability after 24 hrs by MTT assay. The note with it: SAOS-2, 24 h. The experiment is classed as functional, cell-based. In a few lines: as §1
On to `C[C@H]1C(=O)[C@@]23CC[C@@H]4[C@](C)(CO)CCC[C@@]4(C)C2=CC[C@]1(O)C3`, for which the IC50 was over 50 µM.
`C[C@@H]1C(=O)[C@@]23CC[C@@H]4[C@@](C)(CO)CCC[C@@]4(C)C2=CC[C@]1(O)C3`: the IC50 was over 50 µM.
With `C[C@H]1C(=O)[C@@]23CC[C@@H]4C(C)(C)CCC[C@@]4(C)[C@@H]2[C@@H](O)C[C@@H]1C3`, the IC50 is over 50 µM.

System in another experiment: not listed separately
Kind of experiment: Cytotoxicity against human HL60 cells assessed as cell viability after 24 hrs by MTT assay. The experiment is classed as functional, cell-based. Particulars: HL-60, 24 h. In outline: as §1
Take `C[C@H]1C(=O)[C@@]23CC[C@@H]4[C@](C)(CO)CCC[C@@]4(C)C2=CC[C@]1(O)C3`: the IC50 is over 50 µM.
For the compound `C[C@@H]1C(=O)[C@@]23CC[C@@H]4[C@@](C)(CO)CCC[C@@]4(C)C2=CC[C@]1(O)C3`, the IC50 was over 50 µM.
On the same count and under the same terms, the same measure for `C[C@H]1C(=O)[C@@]23CC[C@@H]4C(C)(C)CCC[C@@]4(C)[C@@H]2[C@@H](O)C[C@@H]1C3`: over 50 µM.
